# Results as given in ChEMBL document CHEMBL4673214, “Synthesis and antibacterial bioactivities of cationic deacetyl linezolid amphiphiles” (Eur J Med Chem, 2018).
# Activity calls are given as the source filed them. The calls are words filed in the database; no cut-off is given here.
# Assays:
# Staphylococcus aureus [1] = assay: Antibacterial activity against methicillin-resistant Staphylococcus aureus clinical isolate 6 assessed as reduction in bacterial growth incubated for 16 to 20 hrs by CLSI-based broth microdilution method; assay type: functional; conditions: time 16-20 hrs
# How it was run: (§1)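 Clinical isolates tested by broth microdilution in cation-adjusted Mueller-Hinton broth. Cultures grown 4-6 h (~10^8 CFU/mL) were diluted to ~10^6 CFU/mL and mixed 1:1 with compound serial dilutions made from 256 down to 0.5 µg/mL (pre-mixing). Plates held at 37 °C for 16-20 h, then read for growth. Each concentration run in duplicate, whole experiment at least twice.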
# Staphylococcus aureus [2] = assay: Antibacterial activity against methicillin-resistant Staphylococcus aureus clinical isolate 1 assessed as reduction in bacterial growth incubated for 16 to 20 hrs by CLSI-based broth microdilution method; assay type: functional; conditions: time 16-20 hrs; how it was run: as §1
# Enterobacteriaceae [3] = assay: Antibacterial activity against NDM1 producing carbapenem-resistant Enterobacteriaceae clinical isolate 5 assessed as reduction in bacterial growth incubated for 16 to 20 hrs by CLSI-based broth microdilution method; assay type: functional; conditions: time 16-20 hrs; how it was run: as §1
# Cell membrane [4] = assay: Induction of outer membrane permeabilization in Escherichia coli ATCC 25922 at 20 ug/ml measured for 12 mins by NPN dye based fluorescence assay; conditions: dose 20.0 µg/ml
# How it was run: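 Mid-log E. coli in HEPES/glucose/KCl at ~10^8 CFU/mL was preincubated 40 min with N-phenylnaphthylamine (10 µM stock). Fluorescence (ex 350/em 420 nm) was read for an 8 min baseline, then every 2 min for 12 min after compound at 20 µg/mL final. Water served as control.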
# Klebsiella pneumoniae [5] = assay: Antibacterial activity against carbapenem-resistant Klebsiella pneumoniae clinical isolate 5 assessed as reduction in bacterial growth incubated for 16 to 20 hrs by CLSI-based broth microdilution method; assay type: functional; conditions: time 16-20 hrs; how it was run: as §1
# Klebsiella pneumoniae [6] = assay: Antibacterial activity against carbapenem-resistant Klebsiella pneumoniae clinical isolate 2 assessed as reduction in bacterial growth incubated for 16 to 20 hrs by CLSI-based broth microdilution method; assay type: functional; conditions: time 16-20 hrs; how it was run: as §1
# Cell membrane [7] = assay: Induction of cytoplasmic membrane depolarization in Staphylococcus aureus ATCC 29213 at 20 ug/ml measured for 12 mins by DiSC35 dye-based fluorescence assay; assay type: subcellular; conditions: dose 20.0 µg/ml
# How it was run: (§2)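 Mid-log bacteria were washed and resuspended at ~10^8 CFU/mL: S. aureus in PBS, E. coli in 5 mM HEPES/5 mM glucose/100 mM KCl (1:1:1). Cells were loaded with diSC35 (10 µM stock) for 30 min (S. aureus) or 40 min (E. coli, plus EDTA). Fluorescence (ex 622/em 670 nm) was read for an 8 min baseline, then every 2 min for 12 min after compound at 20 µg/mL final. Water served as control.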
# Klebsiella pneumoniae [8] = assay: Antibacterial activity against carbapenem-resistant Klebsiella pneumoniae clinical isolate 1 assessed as reduction in bacterial growth incubated for 16 to 20 hrs by CLSI-based broth microdilution method; assay type: functional; conditions: time 16-20 hrs; how it was run: as §1
# Staphylococcus aureus [9] = assay: Antibacterial activity against methicillin-resistant Staphylococcus aureus clinical isolate 4 assessed as reduction in bacterial growth incubated for 16 to 20 hrs by CLSI-based broth microdilution method; assay type: functional; conditions: time 16-20 hrs; how it was run: as §1
# Escherichia coli = assay: Antibacterial activity against Escherichia coli ATCC 25922 assessed as reduction in bacterial growth incubated 16 to 20 hrs by CLSI-based broth microdilution method; assay type: functional; conditions: time 16-20 hrs
# How it was run: (§3)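 Broth microdilution following CLSI, in cation-adjusted Mueller-Hinton broth. Inoculum from a 4-6 h culture (~10^8 CFU/mL), diluted to ~10^6 CFU/mL. Water stocks were serially diluted in MHB (256 to 0.5 µg/mL) and mixed 1:1 with the inoculum. Plates ran 16-20 h at 37 °C. MIC was read visually. Each concentration was tested in duplicate, and the experiment was repeated at least twice.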
# Staphylococcus aureus [10] = assay: Antibacterial activity against Staphylococcus aureus ATCC 29213 assessed as reduction in bacterial growth incubated for 16 to 20 hrs by CLSI-based broth microdilution method; assay type: functional; conditions: time 16-20 hrs; how it was run: as §3
# Staphylococcus aureus [11] = assay: Antibacterial activity against methicillin-resistant Staphylococcus aureus clinical isolate 5 assessed as reduction in bacterial growth incubated for 16 to 20 hrs by CLSI-based broth microdilution method; assay type: functional; conditions: time 16-20 hrs; how it was run: as §1
# Klebsiella pneumoniae [12] = assay: Antibacterial activity against carbapenem-resistant Klebsiella pneumoniae clinical isolate 9 assessed as reduction in bacterial growth incubated for 16 to 20 hrs by CLSI-based broth microdilution method; assay type: functional; conditions: time 16-20 hrs; how it was run: as §1
# Enterobacteriaceae [13] = assay: Antibacterial activity against NDM1 producing carbapenem-resistant Enterobacteriaceae clinical isolate 8 assessed as reduction in bacterial growth incubated for 16 to 20 hrs by CLSI-based broth microdilution method; assay type: functional; conditions: time 16-20 hrs; how it was run: as §1
# Staphylococcus aureus [14] = assay: Antibacterial activity against methicillin-resistant Staphylococcus aureus clinical isolate 8 assessed as reduction in bacterial growth incubated for 16 to 20 hrs by CLSI-based broth microdilution method; assay type: functional; conditions: time 16-20 hrs; how it was run: as §1
# Enterobacteriaceae [15] = assay: Antibacterial activity against NDM1 producing carbapenem-resistant Enterobacteriaceae clinical isolate 10 assessed as reduction in bacterial growth incubated for 16 to 20 hrs by CLSI-based broth microdilution method; assay type: functional; conditions: time 16-20 hrs; how it was run: as §1
# Klebsiella pneumoniae [16] = assay: Antibacterial activity against carbapenem-resistant Klebsiella pneumoniae clinical isolate 8 assessed as reduction in bacterial growth incubated for 16 to 20 hrs by CLSI-based broth microdilution method; assay type: functional; conditions: time 16-20 hrs; how it was run: as §1
# Klebsiella pneumoniae [17] = assay: Antibacterial activity against carbapenem-resistant Klebsiella pneumoniae clinical isolate 10 assessed as reduction in bacterial growth incubated for 16 to 20 hrs by CLSI-based broth microdilution method; assay type: functional; conditions: time 16-20 hrs; how it was run: as §1
# Klebsiella pneumoniae [18] = assay: Antibacterial activity against carbapenem-resistant Klebsiella pneumoniae clinical isolate 6 assessed as reduction in bacterial growth incubated for 16 to 20 hrs by CLSI-based broth microdilution method; assay type: functional; conditions: time 16-20 hrs; how it was run: as §1
# Enterobacteriaceae [19] = assay: Antibacterial activity against NDM1 producing carbapenem-resistant Enterobacteriaceae clinical isolate 7 assessed as reduction in bacterial growth incubated for 16 to 20 hrs by CLSI-based broth microdilution method; assay type: functional; conditions: time 16-20 hrs; how it was run: as §1
# Cell membrane [20] = assay: Induction of cytoplasmic membrane depolarization in Escherichia coli ATCC 25922 at 20 ug/ml measured for 12 mins by DiSC35 dye-based fluorescence assay; assay type: subcellular; conditions: dose 20.0 µg/ml; how it was run: as §2
# Enterobacteriaceae [21] = assay: Antibacterial activity against NDM1 producing carbapenem-resistant Enterobacteriaceae clinical isolate 1 assessed as reduction in bacterial growth incubated for 16 to 20 hrs by CLSI-based broth microdilution method; assay type: functional; conditions: time 16-20 hrs; how it was run: as §1
# Enterobacteriaceae [22] = assay: Antibacterial activity against NDM1 producing carbapenem-resistant Enterobacteriaceae clinical isolate 9 assessed as reduction in bacterial growth incubated for 16 to 20 hrs by CLSI-based broth microdilution method; assay type: functional; conditions: time 16-20 hrs; how it was run: as §1
# Enterobacteriaceae [23] = assay: Antibacterial activity against NDM1 producing carbapenem-resistant Enterobacteriaceae clinical isolate 4 assessed as reduction in bacterial growth incubated for 16 to 20 hrs by CLSI-based broth microdilution method; assay type: functional; conditions: time 16-20 hrs; how it was run: as §1
# Staphylococcus aureus [24] = assay: Antibacterial activity against methicillin-resistant Staphylococcus aureus clinical isolate 7 assessed as reduction in bacterial growth incubated for 16 to 20 hrs by CLSI-based broth microdilution method; assay type: functional; conditions: time 16-20 hrs; how it was run: as §1
# Enterobacteriaceae [25] = assay: Antibacterial activity against NDM1 producing carbapenem-resistant Enterobacteriaceae clinical isolate 2 assessed as reduction in bacterial growth incubated for 16 to 20 hrs by CLSI-based broth microdilution method; assay type: functional; conditions: time 16-20 hrs; how it was run: as §1
# Klebsiella pneumoniae [26] = assay: Antibacterial activity against carbapenem-resistant Klebsiella pneumoniae clinical isolate 4 assessed as reduction in bacterial growth incubated for 16 to 20 hrs by CLSI-based broth microdilution method; assay type: functional; conditions: time 16-20 hrs; how it was run: as §1
Structure (SMILES),MIC (Staphylococcus aureus [1]),MIC (Staphylococcus aureus [2]),MIC (Enterobacteriaceae [3]),Activity (Cell membrane [4]),MIC (Klebsiella pneumoniae [5]),MIC (Klebsiella pneumoniae [6]),Activity (Cell membrane [7]),MIC (Klebsiella pneumoniae [8]),MIC (Staphylococcus aureus [9]),MIC (Escherichia coli),MIC (Staphylococcus aureus [10]),MIC (Staphylococcus aureus [11]),MIC (Klebsiella pneumoniae [12]),MIC (Enterobacteriaceae [13]),MIC (Staphylococcus aureus [14]),MIC (Enterobacteriaceae [15]),MIC (Klebsiella pneumoniae [16]),MIC (Klebsiella pneumoniae [17]),MIC (Klebsiella pneumoniae [18]),MIC (Enterobacteriaceae [19]),further results
C[C@@H](O)[C@H]1C(=O)N2C(C(=O)O)=C(S[C@@H]3CN[C@H](C(=O)N(C)C)C3)[C@H](C)[C@H]12 [MEROPENEM],32 µg/mL,64 µg/mL,8 µg/mL,inactive,32 µg/mL,> 64 µg/mL,inactive,> 64 µg/mL,32 µg/mL,< 0.125 µg/mL,0.125 µg/mL,64 µg/mL,> 64 µg/mL,> 64 µg/mL,64 µg/mL,> 64 µg/mL,32 µg/mL,64 µg/mL,> 64 µg/mL,64 µg/mL,Activity (Cell membrane [20]): inactive; MIC (Enterobacteriaceae [21]): 32 µg/mL; MIC (Enterobacteriaceae [22]): > 64 µg/mL; MIC (Enterobacteriaceae [23]): 64 µg/mL; MIC (Staphylococcus aureus [24]): 64 µg/mL; MIC (Enterobacteriaceae [25]): 16 µg/mL; MIC (Klebsiella pneumoniae [26]): 32 µg/mL
CCCCCCCCCCCN(C[C@H]1CN(c2ccc(N3CCOCC3)c(F)c2)C(=O)O1)C(=O)[C@@H](N)CCCCN.Cl.Cl,2 µg/mL,4 µg/mL,8 µg/mL,inactive,16 µg/mL,16 µg/mL,Active,16 µg/mL,4 µg/mL,8 µg/mL,2 µg/mL,4 µg/mL,16 µg/mL,16 µg/mL,4 µg/mL,16 µg/mL,16 µg/mL,16 µg/mL,16 µg/mL,16 µg/mL,Activity (Cell membrane [20]): Active; MIC (Enterobacteriaceae [21]): > 64 µg/mL; MIC (Enterobacteriaceae [22]): 16 µg/mL; MIC (Enterobacteriaceae [23]): 16 µg/mL; MIC (Staphylococcus aureus [24]): 2 µg/mL; MIC (Enterobacteriaceae [25]): > 64 µg/mL; MIC (Klebsiella pneumoniae [26]): 16 µg/mL
